Experimental data as given in ChEMBL document CHEMBL1938314, “Electrochemical and spectroscopic investigations of isoniazide and its analogs with ds.DNA at physiological pH: evaluation of biological activities” (Eur J Med Chem, 2012).
In brackets after ≈: the same amount, converted by molar mass. Activity calls are given as the source filed them. The rule behind the calls is not given here.

Columns and labels:
[1] = test system: Micrococcus luteus; test: Antibacterial activity against Micrococcus luteus ATCC 10240 at 1 mg/ml after 24 hrs by agar well diffusion method; format: functional; conditions: for zone of inhibition at 1000 µg/mL: ATCC 10240, 24 h, read-out: DIZ
How it was run: (§1)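 Agar well diffusion. Strains grown in LB at 37 °C for 24 h; 0.75 ml broth culture seeded into 75 ml nutrient agar. 8 mm wells received 100 µl of sample at 1 mg/ml in DMSO. Incubated 37 °C for 24 h; inhibition zone diameter measured in mm. DMSO negative control; roxithromycin and cefixime (1 mg/ml) positive controls.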

[2] = test system: Salmonella typhi; test: Antibacterial activity against Salmonella typhi ATCC 6539 at 1 mg/ml after 24 hrs by agar well diffusion method; format: functional, Salmonella enterica subsp. enterica serovar Typhi; conditions: for zone of inhibition at 1000 µg/mL: Salmonella enterica, ATCC 6539, 24 h, read-out: DIZ; for diameter of the inhibition zone (DIZ): Salmonella enterica subsp. enterica serovar Typhi
How it was run: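 Agar well diffusion. S. typhi ATCC 6539 grown in LB at 37 °C for 24 h, 0.75 ml broth culture seeded into 75 ml nutrient agar. 8 mm wells received 100 µl of sample at 1 mg/ml in DMSO. Plates incubated 37 °C for 24 h and inhibition zone diameter measured in mm. DMSO as negative control; roxithromycin and cefixime (1 mg/ml) as positive controls.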

[3] = test system: Nucleic Acid; test: Binding affinity to chicken blood dsDNA assessed as hyperchromic effect at 1.1 x 10 '-4 M at pH 4.7 by UV-spectroscopy; format: nucleic-acid assay; conditions: Gallus gallus
How it was run: (§2)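 Chicken blood DNA (A260/A280 >1.8) quantified at 260 nm (ε 6600). Compound held at 1.1 × 10^-4 M; DNA titrated 10–50 µM in acetate pH 4.7 or phosphate pH 7.4 buffer at 37 °C; UV absorbance recorded. Kb taken as intercept/slope of A0/(A−A0) vs 1/[DNA] (Benesi–Hildebrand); ΔG = −RTlnKb.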

[4] = test system: Escherichia coli; test: Antibacterial activity against Escherichia coli ATCC 15224 after 24 hrs by agar well diffusion method; format: functional; conditions: ATCC 15224, 24 h
How it was run: (§3)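 MIC by agar well diffusion with serial dilutions. Strains grown in LB at 37 °C for 24 h. 0.75 ml broth culture mixed into 75 ml nutrient agar and poured; 8 mm wells cut, filled with test sample in DMSO. Plates incubated 37 °C for 24 h. DMSO served as negative control, roxithromycin and cefixime as positive controls.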

[5] = test system: Nucleic Acid; test: Binding affinity to chicken blood dsDNA assessed as hyperchromic effect at 1.1 x 10 '-4 M at pH 7.4 by UV-spectroscopy; format: nucleic-acid assay; conditions: Gallus gallus; how it was run: as §2
[6] = test system: Artemia; test: Cytotoxicity against brine shrimps after 24 hr; format: functional; conditions: read-out: LD50 (the source's name)
How it was run: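 Brine shrimp lethality. Artemia salina hatched 48 h at room temperature in aerated artificial sea water (sea salt 38 g/l). Ten active nauplii per vial in 5 ml sea water with compound at 10, 100 and 1000 µg/ml final. Survivors counted after 24 h, run in triplicate. LD50 derived by Finney analysis.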

[7] = test system: Escherichia coli; test: Antibacterial activity against Escherichia coli ATCC 15224 at 1 mg/ml after 24 hrs by agar well diffusion method; format: functional; conditions: for zone of inhibition at 1000 µg/mL: ATCC 15224, 24 h, read-out: DIZ; how it was run: as §1
[8] = test system: Nucleic Acid; test: Binding affinity to chicken blood dsDNA assessed as decrease in current at 1 x 10 '-3 M at pH 7.4 by cyclic voltammetry; format: nucleic-acid assay; set-up: scale not given: the % may be the effect or the level left; conditions: Gallus gallus
How it was run: (§4)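 Cyclic voltammetry at glassy carbon electrode vs SCE. Compound 1 mM in acetate pH 4.7 or phosphate pH 7.4 buffer at 37 °C, argon-purged 10–15 min. Scanned −1 to +1.5 V at 100 mV/s before and after chicken blood DNA (10–50 µM final). Peak current decrease and Ep shift recorded; Kb derived from current decrease.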

[9] = test system: Nucleic Acid; test: Binding affinity to chicken blood dsDNA assessed as decrease in current at 1 x 10 '-3 M at pH 4.7 by cyclic voltammetry; format: nucleic-acid assay; set-up: scale not given: the % may be the effect or the level left; conditions: Gallus gallus; how it was run: as §4
[10] = test system: Bordetella bronchiseptica; test: Antibacterial activity against Bordetella bronchiseptica ATCC 10580 after 24 hrs by agar well diffusion method; format: functional; conditions: ATCC 10580, 24 h; how it was run: as §3
[11] = test system: Nucleic Acid; test: Binding affinity to chicken blood dsDNA at pH 4.7 by UV-spectroscopy; format: nucleic-acid assay; conditions: Gallus gallus; how it was run: as §2
[12] = test system: Micrococcus luteus; test: Antibacterial activity against Micrococcus luteus ATCC 10240 after 24 hrs by agar well diffusion method; format: functional; conditions: ATCC 10240, 24 h; how it was run: as §3
[13] = test system: Nucleic Acid; test: Enhancement of OH-radical-induced oxidative Escherichia coli pBR322 damage at 1000 ug/ml incubated for 1 hr in dark by agarose gel electrophoresis; format: nucleic-acid assay
How it was run: (§5)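 pBR322 plasmid diluted in 50 mM phosphate buffer. 15 µl reactions held diluted plasmid, test compound (1000, 100 or 10 µg/ml), 2 mM FeSO4 and 30% H2O2. Incubated 37 °C for 1 h in dark. Controls: plasmid plus FeSO4/H2O2, and untreated plasmid. Run on 1% agarose in TBE, ethidium bromide stained; supercoiled band intensity compared with control.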

[14] = test system: Nucleic Acid; test: Binding affinity to chicken blood dsDNA assessed as shift in Ep/mv at 1 x 10 '-3 M at pH 4.7 by cyclic voltammetry; format: nucleic-acid assay; conditions: Gallus gallus; how it was run: as §4
[15] = test system: Bordetella bronchiseptica; test: Antibacterial activity against Bordetella bronchiseptica ATCC 10580 at 1 mg/ml after 24 hrs by agar well diffusion method; format: functional; conditions: for zone of inhibition at 1000 µg/mL: ATCC 10580, 24 h, read-out: DIZ; how it was run: as §1
[16] = test system: Nucleic Acid; test: Antioxidant activity against OH-radical-induced oxidative Escherichia coli pBR322 damage at 10 to 100 ug/ml incubated for 1 hr in dark by agarose gel electrophoresis; format: nucleic-acid assay; how it was run: as §5
[17] = test system: Klebsiella aerogenes; test: Antibacterial activity against Enterobacter aerogenes ATCC 13048 at 1 mg/ml after 24 hrs by agar well diffusion method; format: functional; conditions: for zone of inhibition at 1000 µg/mL: ATCC 13048, 24 h, read-out: DIZ; how it was run: as §1
[18] = test system: Klebsiella aerogenes; test: Antibacterial activity against Enterobacter aerogenes ATCC 13048 after 24 hrs by agar well diffusion method; format: functional; conditions: ATCC 13048, 24 h; how it was run: as §3
[19] = test system: Staphylococcus aureus; test: Antibacterial activity against Staphylococcus aureus ATCC 6538 at 1 mg/ml after 24 hrs by agar well diffusion method; format: functional; conditions: for zone of inhibition at 1000 µg/mL: ATCC 6538, 24 h, read-out: DIZ; how it was run: as §1
[20] = test system: Nucleic Acid; test: Binding affinity to chicken blood dsDNA at pH 4.7 by cyclic voltammetry; format: nucleic-acid assay; conditions: Gallus gallus; how it was run: as §4
[21] = test system: Nucleic Acid; test: Binding affinity to chicken blood dsDNA assessed as shift in Ep/mv at 1 x 10 '-3 M at pH 7.4 by cyclic voltammetry; format: nucleic-acid assay; conditions: Gallus gallus; how it was run: as §4
[22] = test system: Salmonella typhi; test: Antibacterial activity against Salmonella typhi ATCC 6539 after 24 hrs by agar well diffusion method; format: functional, Salmonella enterica subsp. enterica serovar Typhi; conditions: Salmonella enterica, ATCC 6539, 24 h
[23] = test system: Nucleic Acid; test: Binding affinity to chicken blood dsDNA at pH 7.4 by UV-spectroscopy; format: nucleic-acid assay; conditions: Gallus gallus; how it was run: as §2
[24] = test system: Nucleic Acid; test: Binding affinity to chicken blood dsDNA at pH 7.4 by cyclic voltammetry; format: nucleic-acid assay; conditions: Gallus gallus; how it was run: as §4
[25] = test system: Staphylococcus aureus; test: Antibacterial activity against Staphylococcus aureus ATCC 6538 after 24 hrs by agar well diffusion method; format: functional; conditions: ATCC 6538, 24 h; how it was run: as §3
[26] = test system: Nucleic Acid; test: Antioxidant activity against OH-radical-induced oxidative Escherichia coli pBR322 damage at 10 to 1000 ug/ml incubated for 1 hr in dark by agarose gel electrophoresis; format: nucleic-acid assay; how it was run: as §5
[27] = test system: Nucleic Acid; test: Antioxidant activity against OH-radical-induced oxidative Escherichia coli pBR322 damage at 10 ug/ml incubated for 1 hr in dark by agarose gel electrophoresis; format: nucleic-acid assay; how it was run: as §5
[28] = test system: Nucleic Acid; test: Antioxidant activity against OH-radical-induced oxidative Escherichia coli pBR322 damage at 100 to 1000 ug/ml incubated for 1 hr in dark by agarose gel electrophoresis; format: nucleic-acid assay; how it was run: as §5

SMILES	zone of inhibition at 1000 µg/mL [1]	zone of inhibition at 1000 µg/mL [2]	Activity [3]	Activity [5]	LC50 [6]	zone of inhibition at 1000 µg/mL [7]	Activity [8]	Activity [9]	Kb [11]	Activity [14]	zone of inhibition at 1000 µg/mL [15]	zone of inhibition at 1000 µg/mL [17]	zone of inhibition at 1000 µg/mL [19]	Kb [20]	Activity [21]	Kb [23]	Kb [24]	diameter of the inhibition zone (DIZ) [1]	diameter of the inhibition zone (DIZ) [2]	diameter of the inhibition zone (DIZ) [7]	also measured
NNC(=O)c1ccc(O)cc1O	18.2 mm	24.6 mm	Active	Active	419 mg/L (≈ 2490 µM)	25.1 mm	26.1%	29.2%	2.02 ×10⁴ /M	20	18.2 mm	15.3 mm	13.4 mm	3.13 ×10⁴ /M	37	1.24 ×10⁴ /M	1.31 ×10⁴ /M	–	–	–	MIC [4]: 100 mg/L (≈ 595 µM); MIC [10]: 800 mg/L (≈ 4760 µM); MIC [12]: 800 mg/L (≈ 4760 µM); Activity [13]: Toxic; Activity [16]: Active; MIC [18]: 800 mg/L (≈ 4760 µM); MIC [22]: 100 mg/L (≈ 595 µM); MIC [25]: 200 mg/L (≈ 1190 µM)
C=CC1=C(C(=O)O)N2C(=O)[C@@H](NC(=O)/C(=N\OCC(=O)O)c3csc(N)n3)[C@H]2SC1 [CEFIXIME]	38.7 mm	34.3 mm	–	–	–	40.5 mm	–	–	–	–	38.5 mm	16.1 mm	39.1 mm	–	–	–	–	–	–	–	–
NNC(=O)c1ccncc1 [ISONIAZID]	–	–	Active	Active	1070 mg/L (≈ 7840 µM)	–	77.1%	50.8%	1.6 ×10⁴ /M	51	–	–	–	2.03 ×10⁴ /M	8	1.42 ×10⁴ /M	1.6 ×10⁴ /M	inactive	inactive	inactive	Activity [26]: Active; diameter of the inhibition zone (DIZ) [15]: inactive; diameter of the inhibition zone (DIZ) [17]: inactive; diameter of the inhibition zone (DIZ) [19]: inactive
NNC(=O)c1cnccn1 [PYRAZINE CARBOXYLIC ACID HYDRAZIDE]	–	–	Active	Active	313 mg/L (≈ 2260 µM)	–	33.3%	75%	1.6 ×10⁴ /M	44	–	–	–	1.7 ×10⁴ /M	51	1.1 ×10⁴ /M	1.21 ×10⁴ /M	inactive	inactive	inactive	Activity [27]: inactive; Activity [28]: Active; diameter of the inhibition zone (DIZ) [15]: inactive; diameter of the inhibition zone (DIZ) [17]: inactive; diameter of the inhibition zone (DIZ) [19]: inactive
CC[C@H]1OC(=O)[C@H](C)[C@@H](O[C@H]2C[C@@](C)(OC)[C@@H](O)[C@H](C)O2)[C@H](C)[C@@H](O[C@@H]2O[C@H](C)C[C@H](N(C)C)[C@H]2O)[C@](C)(O)C[C@@H](C)/C(=N\OCOCCOC)[C@H](C)[C@@H](O)[C@]1(C)O [ROXITHROMYCIN]	30.2 mm	27.9 mm	–	–	–	18.1 mm	–	–	–	–	18.2 mm	31.2 mm	32 mm	–	–	–	–	–	–	–	–
